These results are taken from ChEMBL document CHEMBL1667791, “Opioid bifunctional ligands from morphine and the opioid pharmacophore Dmt-Tic” (Eur J Med Chem, 2011).

Test [1] deals with T1, Mu-type opioid receptor (Homo sapiens, UniProt P35372). Description: Agonist activity at human mu opioid receptor expressed in CHO cells by [35S]GTPgammaS binding assay relative to control. In kind it is functional, cell-based. An outline of the steps:
(§1)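 [35S]GTPγS binding (0.080 nM final) on membranes from CHO cells stably expressing human δ (10 μg), μ (7.5 μg) or κ (15 μg) receptors. Twelve compound concentrations were tested in 50 mM Tris-HCl pH 7.4 with 3 mM MgCl2, 0.2 mM EGTA, 3 μM GDP and 100 mM NaCl, for 60 min at 30 °C. Nonspecific binding was set with 10 μM GTPγS. Samples were filtered and counted. Emax was taken relative to basal (0%). Values are mean ± S.E.M., ≥3 experiments in triplicate.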
(GTPγS resists hydrolysis and so accumulates on activated G proteins.)

In test [2] the target is T2, Delta-type opioid receptor (Homo sapiens, UniProt P41143). Description: Antagonist activity at human delta opioid receptor expressed in CHO cells assessed as inhibition of […]-induced [35S]GTPgammaS binding relative to control. In kind it is functional, cell-based.
The target in test [3] is T3, Kappa-type opioid receptor (Homo sapiens, UniProt P41145). Description: Antagonist activity at human kappa opioid receptor expressed in CHO cells assessed as inhibition of […]-induced [35S]GTPgammaS binding relative to control. In kind it is functional, cell-based.
For test [4], the target named is T1, Mu-type opioid receptor. Description: Antagonist activity at human mu opioid receptor expressed in CHO cells assessed as inhibition of DAMGO-induced [35S]GTPgammaS binding relative to control. In kind it is functional, cell-based. In short, it runs like this: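 Human μ-receptor CHO membranes (7.5 μg) were incubated with twelve compound concentrations plus 200 nM DAMGO and 0.080 nM [35S]GTPγS. Nonspecific binding was set with 10 μM GTPγS. Read by filtration and scintillation counting.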

Test [5] has as its target T3, Kappa-type opioid receptor. Description: Agonist activity at human kappa opioid receptor expressed in CHO cells by [35S]GTPgammaS binding assay relative to control. It is filed as functional, cell-based. In short, it runs like this:
as §1

For test [6], the species on record is Homo sapiens. Description: Selectivity ratio of Ki for human kappa opioid receptor to Ki for human mu opioid receptor.
Test [7] is filed under the species Homo sapiens. Description: Selectivity ratio of Ki for human kappa opioid receptor to Ki for human delta opioid receptor.
For test [8], the target named is T2, Delta-type opioid receptor. Description: Agonist activity at human delta opioid receptor expressed in CHO cells by [35S]GTPgammaS binding assay relative to control. In kind it is functional, cell-based. An outline of the steps:
as §1

Test [9] addresses T3, Kappa-type opioid receptor. Description: Displacement of [3H]U69593 from human kappa opioid receptor expressed in CHO cells after 60 mins by scintillation counting. It is filed as cell-based. In general terms: In a radioligand displacement assay an active substance lowers the binding of a labelled ligand.
Test [10] concerns the target T3, Kappa-type opioid receptor. Description: Antagonist activity at human kappa opioid receptor expressed in CHO cells assessed as inhibition of […]-induced [35S]GTPgammaS binding. It is filed as functional, cell-based.
Test [11] deals with T2, Delta-type opioid receptor. Description: Displacement of [3H]naltrindole from human delta opioid receptor expressed in CHO cells after 3 hrs by scintillation counting. In kind it is cell-based.
In test [12] the target is T2, Delta-type opioid receptor. Description: Antagonist activity at human delta opioid receptor expressed in CHO cells assessed as inhibition of […]-induced [35S]GTPgammaS binding. It is filed as functional, cell-based.
Test [13] concerns the target T1, Mu-type opioid receptor. Description: Antagonist activity at human mu opioid receptor expressed in CHO cells assessed as inhibition of DAMGO-induced [35S]GTPgammaS binding. It is filed as functional, cell-based.
Test [14] is filed under the species Homo sapiens. Description: Selectivity ratio of Ki for human mu opioid receptor to Ki for human delta opioid receptor.
Test [15] deals with T1, Mu-type opioid receptor. Description: Displacement of [3H]DAMGO from human mu opioid receptor expressed in CHO cells after 60 mins by scintillation counting. It is filed as cell-based.

Calls of active or inactive are those of the source. No cut-off for these calls is given here.

T1 sequence (P35372 whole entry): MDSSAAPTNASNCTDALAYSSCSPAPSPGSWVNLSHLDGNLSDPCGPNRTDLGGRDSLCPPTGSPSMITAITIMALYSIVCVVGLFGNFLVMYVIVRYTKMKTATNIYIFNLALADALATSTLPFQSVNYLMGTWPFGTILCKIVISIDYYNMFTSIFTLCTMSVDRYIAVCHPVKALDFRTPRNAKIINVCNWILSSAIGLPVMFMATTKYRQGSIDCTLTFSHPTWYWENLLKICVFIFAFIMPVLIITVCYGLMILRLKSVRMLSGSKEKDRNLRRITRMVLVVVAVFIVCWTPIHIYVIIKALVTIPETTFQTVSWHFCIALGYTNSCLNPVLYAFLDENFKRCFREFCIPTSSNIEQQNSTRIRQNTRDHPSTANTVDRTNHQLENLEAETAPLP
T2 sequence (P41143 whole entry): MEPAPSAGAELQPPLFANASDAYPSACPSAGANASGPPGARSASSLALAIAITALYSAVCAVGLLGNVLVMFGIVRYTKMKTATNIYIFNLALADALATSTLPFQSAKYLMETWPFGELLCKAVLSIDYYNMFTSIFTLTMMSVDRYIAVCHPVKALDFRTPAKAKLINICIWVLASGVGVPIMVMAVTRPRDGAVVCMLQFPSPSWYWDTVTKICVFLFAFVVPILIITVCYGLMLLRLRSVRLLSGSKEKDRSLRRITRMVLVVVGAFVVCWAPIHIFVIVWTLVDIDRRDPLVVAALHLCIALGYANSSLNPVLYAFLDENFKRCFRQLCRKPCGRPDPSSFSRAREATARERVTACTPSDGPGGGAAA
T3 sequence (P41145 whole entry): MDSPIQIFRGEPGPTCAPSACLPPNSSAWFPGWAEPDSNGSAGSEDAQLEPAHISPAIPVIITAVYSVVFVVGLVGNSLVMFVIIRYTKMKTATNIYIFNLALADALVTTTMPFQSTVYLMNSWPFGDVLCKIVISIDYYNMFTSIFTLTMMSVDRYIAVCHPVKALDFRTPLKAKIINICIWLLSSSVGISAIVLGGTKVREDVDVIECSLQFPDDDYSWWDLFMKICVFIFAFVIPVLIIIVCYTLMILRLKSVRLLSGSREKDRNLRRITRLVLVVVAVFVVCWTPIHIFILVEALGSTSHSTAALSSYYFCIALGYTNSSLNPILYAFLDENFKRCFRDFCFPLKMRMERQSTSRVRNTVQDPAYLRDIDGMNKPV

For the compound `Cc1cc(O)cc(C)c1C[C@@H](C(=O)N1Cc2ccccc2C[C@H]1C(=O)NCCC(=O)OC1=C2O[C@H]3[C@@H](O)C=C[C@H]4[C@H]5CC(C=C1)C2[C@]43CCN5C)N(C)C` (stereo partly drawn), the Emax in [1] amounted to 14%; in test [5], 41%. For the same compound, the Imax in test [2] was determined as 120%; in [4], 69%. The Imax entry in test [3] is “inactive”.

As to `Cc1cc(O)cc(C)c1C[C@@H](C(=O)N1Cc2ccccc2C[C@H]1C(=O)OC1=C2O[C@H]3[C@@H](O)C=C[C@H]4[C@H]5CC(C=C1)C2[C@]43CCN5C)N(C)C` (stereo partly drawn), the figures for the Ratio Ki in test [6], in test [7] and in test [14] were 11, 7.5 and 1.5, respectively. For the same compound, the Emax in test [8] was -4.9%; in [1], 0.43%; in [5], 2.6%. Besides, the Ki in test [9] amounted to 12 nM; in test [11] it was 1.6 nM; in [15] it was 1.1 nM. In addition, the results for the IC50 in test [10], in test [12] and in test [13] were 3100 nM, 1.7 nM and 13 nM, respectively. Also, the Imax was 120% in test [2], 99% in [3] and 97% in [4].

Regarding `Cc1cc(O)cc(C)c1C[C@@H](C(=O)N1Cc2ccccc2C[C@H]1C(=O)NCCC(=O)O)N(C)C`, in [6], the Ratio Ki is greater than 2.2.

Regarding `Cc1cc(O)cc(C)c1C[C@@H](C(=O)N1Cc2ccccc2C[C@H]1C(=O)O)N(C)C`, the Ratio Ki in test [6] is greater than 4.3; in [7], greater than 3740.

Usually Emax stands for the maximal effect, on the per cent scale that the assay sets. The Ki is the dissociation constant of the complex between target and ligand, obtained from inhibition or displacement. Lower therefore signals a stronger hold on the target. As usually defined, the IC50 is the concentration needed to halve the response being measured.
